Data taken from article PMC7056512 (Cancer research, 2020).
Read-outs that look alike come from different tables or passages of the source.

What was measured:
[1] = tested on: HNSCC cell lines (013C, 036C, 049C, 067C); test: nonadherent sphere formation; type: cell-based, human; details: 1,000nM
How it was run: (§1)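 3x10^3 cells/well in ultra-low-attachment wells with serum-free DMEM/F12 plus 10ng/ml EGF and 10ng/ml bFGF; medium supplemented on days 4, 7 and 10. Spheres (>50µm) imaged, counted and sized (diameter) at day 10. Replicates: 013C n=4 (16 wells); 036C, 049C and 067C n=3 (12 wells).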

[2] = tested on: HNSCC cells and patient-matched CAFs; test: protein synthesis, methionine analog incorporation; type: cell-based, human; details: for suppression of translation: 100nM, all cells; for inhibition of protein synthesis: at concentrations between 10 and 100nM, 1.5h treatment
[3] = tested on: HNSCC cancer cells (Detroit562, FaDu); test: clonogenic radio-modulation; type: cell-based, human; details: multiple SVC112 doses
CUHN013 PDX = test: PDX efficacy study; type: in vivo, Athymic Nude-Foxn1^nu mice
How it was run: (§2)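 Tumor pieces from 4th-8th-generation PDX implanted on both flanks of 6-10-week-old female mice. Anesthetized mice shielded except flank tumors and irradiated at 3 Gy (115 cGy/min) twice weekly for four weeks. Test compound given IP at 60mg/kg right after irradiation and 6h later. Tumors measured twice weekly. ALDH+CD44high CSC fraction measured by flow cytometry on day 28, then related to tumor treatment/control ratio by linear regression.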

013C, 049C, 067C cells = test: ribosome profiling; type: cell-based, human; details: 1,000nM, 6h
How it was run: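 Cells grown 48h in 10cm dishes to ~75% confluence, then treated 6h with DMSO or test compound at 1,000nM. Libraries built with the TruSeq Ribo Profile mammalian protocol. Total mRNA fragments and ribosome-protected fragments sequenced on Illumina HiSeq. RPF counts normalised to RNA-seq, with a >2-fold enrichment cutoff.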

Myc in 067C cells = test: Western blot densitometry of Myc; type: cell-based, human; details: 24h
[4] = tested on: four non-transformed normal lines; test: clonogenic radio-modulation; type: cell-based
036C cells [5] = test: protein synthesis, methionine analog incorporation; type: cell-based, human; details: 1nM
Det562 HNSCC cells [6] = test: clonogenic survival assay; type: cell-based, human; details: read-out: IC50, clonogenicity, drug 24h, then 9 days growth
067C cells [7] = test: protein synthesis, methionine analog incorporation; type: cell-based, human; details: 1nM
CUHN004 PDX = test: PDX efficacy study; type: in vivo, Athymic Nude-Foxn1^nu mice
Det562 HNSCC cells [8] = details: read-out: IC50, proliferation
CUHN047 PDX = test: PDX efficacy study; type: in vivo, Athymic Nude-Foxn1^nu mice; details: for T/C (treatment vs control): twice weekly, day 28
How it was run: as §2

Myc in 036C cells = test: Western blot densitometry of Myc; type: cell-based, human; details: 24h
013C cells [9] = test: nonadherent sphere formation; type: cell-based, human; details: 1,000nM, 10 days
How it was run: as §1

049C cells [10] = test: SRB antiproliferative assay; type: cell-based, human; details: read-out: IC50, antiproliferative
049C cells [11] = test: nonadherent sphere formation; type: cell-based, human; details: 1,000nM, 10 days
How it was run: as §1

CUHN036 PDX = test: PDX efficacy study; type: in vivo, Athymic Nude-Foxn1^nu mice; details: for T/C (treatment vs control): twice weekly, day 28
How it was run: as §2

19 HNSCC cell lines = test: cell growth, CellTiter-Glo, 5 days; type: cell-based, human; details: read-out: average IC50, growth, average of 19 HNSCC lines
[12] = biological target: cap-independent translation of capless luciferase mRNA; test: in vitro translation of uncapped poly; type: biochemical, rabbit; details: read-out: IC50, in vitro cap-independent translation; 30 min at 30°C
036C cells [13] = test: nonadherent sphere formation; type: cell-based, human; details: 1,000nM, 10 days
How it was run: as §1

Myc in 013C cells = test: Western blot densitometry of Myc; type: cell-based, human; details: 24h
[14] = biological target: eEF2 release from the ribosome (Homo sapiens, UniProt P13639); test: co-immunoprecipitation of eEF2 with ribosomal protein RPL13a; type: cell-based; details: 100nM; 013C and 036C cells
067C cells [15] = test: nonadherent sphere formation; type: cell-based, human; details: 1,000nM, 10 days
How it was run: as §1

CUHN036 CSCs = test: sphere formation by CSCs sorted from PDX tumors; type: cell-based, human; details: 1,000nM
How it was run: (§3)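 CSCs sorted from PDX tumours plated at 1x10^4 per well in ultra-low-attachment wells. Medium was serum-free DMEM/F12 with 10ng/ml EGF and 10ng/ml bFGF, supplemented on days 4, 7 and 10. After 14 days, all spheres >50µm imaged, counted and diameter measured.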

013C cells [16] = test: protein synthesis, methionine analog incorporation; type: cell-based, human; details: 10nM
CUHN013 CSCs = test: sphere formation by CSCs sorted from PDX tumors; type: cell-based, human; details: 1,000nM
Myc in 049C cells = test: Western blot densitometry of Myc; type: cell-based, human; details: 24h
067C cells [17] = test: SRB antiproliferative assay; type: cell-based, human; details: read-out: IC50, antiproliferative
013C cells [18] = test: SRB antiproliferative assay; type: cell-based, human; details: read-out: IC50, antiproliferative
036C cells [19] = test: SRB antiproliferative assay; type: cell-based, human; details: read-out: IC50, antiproliferative
CUHN004 CSCs = test: sphere formation by CSCs sorted from PDX tumors; type: cell-based, human; details: 1,000nM
How it was run: as §3

[20] = SVC112 alone, 60mg/kg IP at 0h and 6h
[21] = radiation (3Gy) plus SVC112 60mg/kg
[22] = radiation plus SVC112, by day 28

COC(=O)C[C@](O)(CCCC(C)(C)O)C(=O)O[C@@H]1C(OC)=C[C@]23CCCN2CCc2cc4c(cc2[C@H]13)OCO4 [HHT, Homoharringtonine, reference compound]
sphere formation [1]: blocked nearly all sphere formation | suppression of translation [2]: > 85% | inhibition of protein synthesis [2]: Greater than 75%

Meta Br-N-29-H derivative of RA-VII [SVC112]
dose-modifying factor (DMF) of radiation [3]: > 1 | tumor response (CUHN013 PDX; SVC112 alone or with radiation, twice weekly): did not respond to any treatment | decrease of CSC fraction (ALDH+CD44hi) in tumors (CUHN013 PDX; radiation plus SVC112, day 28): 2.4 fold | increase in captured ribosome protected fragments of DUSP1 (013C, 049C, 067C cells): 238 fold | increase in captured ribosome protected fragments of MAFF (013C, 049C, 067C cells): 346 fold | increase in captured ribosome protected fragments of NUAK2 (013C, 049C, 067C cells): 666 fold | increase in captured ribosome protected fragments of SERTAD1 (013C, 049C, 067C cells): 1699 fold | Myc reduction (Myc in 067C cells): > 80% | dose-modifying factor (DMF) of radiation [4]: near or below 1 | decrease of protein synthesis (036C cells [5]): > 50% | IC50 (Det562 HNSCC cells [6]): ~15 nM | decrease of protein synthesis (067C cells [7]): > 50% | T/C (treatment vs control) (CUHN004 PDX; radiation (3Gy) plus SVC112 60mg/kg, twice weekly, day 28): 0.19±0.05 | decrease of CSC fraction (ALDH+CD44hi) in tumors (CUHN004 PDX; radiation plus SVC112, day 28): 7.9 fold | IC50 (Det562 HNSCC cells [8]): ~280 nM | T/C (treatment vs control) (CUHN047 PDX; [20]): 0.37±0.07 | T/C (treatment vs control) (CUHN047 PDX; [21]): −0.02±0.03 | tumors with complete regression (CUHN047 PDX; [22]): six out of ten | decrease of CSC fraction (ALDH+CD44hi) in tumors (CUHN047 PDX; radiation plus SVC112, day 28): 7.6 fold | Myc reduction (Myc in 036C cells): > 80% | sphere formation blocked (013C cells [9]): 74% | IC50 (049C cells [10]): 24.1 nM | sphere formation blocked (049C cells [11]): 48% | T/C (treatment vs control) (CUHN036 PDX; [20]): 0.45±0.12 | T/C (treatment vs control) (CUHN036 PDX; [21]): 0.08±0.08 | tumors that continued to regress and did not regrow after ending treatment (CUHN036 PDX; radiation plus SVC112, after end of treatment): six of eight | tumors with complete regression (CUHN036 PDX; [22]): four of twelve | decrease of CSC fraction (ALDH+CD44hi) in tumors (CUHN036 PDX; radiation plus SVC112, day 28): 10.4 fold | IC50 (19 HNSCC cell lines): 155 nM | IC50 [12]: 81 ± 16 nM | sphere formation blocked (036C cells [13]): 100% | Myc level, % of baseline (Myc in 013C cells): > 60% | release of eEF2 from the ribosome (immunoprecipitation of eEF2 with Rpl13a) [14]: blocked the release of eEF2 from the ribosome | sphere formation blocked (067C cells [15]): 79% | sphere formation by CSCs (CUHN036 CSCs): blocked sphere formation | inhibition of protein synthesis (013C cells [16]): ~ 50% | sphere formation by CSCs (CUHN013 CSCs): formed fewer, albeit normal-sized spheres | Myc reduction (Myc in 049C cells): > 80% | suppression of translation [2]: > 85% | inhibition of protein synthesis [2]: Greater than 75% | IC50 (067C cells [17]): 9.3 nM | IC50 (013C cells [18]): 50.5 nM | IC50 (036C cells [19]): 3.8 nM | sphere formation by CSCs (CUHN004 CSCs): blocked sphere formation
